Experimental data as given in ChEMBL document CHEMBL1158062, “Cyclopentenones, scaffolds for organic syntheses produced by the endophytic fungus mitosporic dothideomycete sp. LRUB20” (J Nat Prod, 2006).
Converted amounts (≈) assume the structure as drawn. The source made the active and inactive calls. No cut-off for these calls is given here.

Legend:
NCI-H187 [1] = experiment: Cytotoxicity against human NCI-H187 cells at 50 ug/ml by SRB assay; type: functional, cell-based
Vero [2] = experiment: Cytotoxicity against african green monkey Vero cells at 50 ug/ml by SRB assay; type: cell-based; conditions: chlorocebus sabaeus
BC [3] = experiment: Cytotoxicity against BC cells at 50 ug/ml by SRB assay; type: functional, cell-based
KB [4] = experiment: Cytotoxicity against human KB cells at 50 ug/ml by SRB assay; type: functional, cell-based
[5] = system: Mycobacterium tuberculosis; experiment: Antimycobacterial activity against Mycobacterium tuberculosis H37Ra by microplate alamar blue assay; type: functional
In short: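 M. tuberculosis H37Ra grown in Middlebrook 7H9 broth and tested in a microplate Alamar Blue assay, with MIC as the read-out. Isoniazid and kanamycin sulfate were run as standard drugs.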

Vero [6] = experiment: Cytotoxicity against african green monkey Vero cells by SRB assay; type: cell-based; conditions: chlorocebus sabaeus
In short: (§1)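 Colorimetric cytotoxicity read-out following the Skehan method, run on Vero, KB, NCI-H187 and BC cell lines, with ellipticine included as the reference compound; result reported as IC50.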

NCI-H187 [7] = experiment: Cytotoxicity against human NCI-H187 cells by SRB assay; type: functional, cell-based; in short: as §1
BC [8] = experiment: Cytotoxicity against BC cells by SRB assay; type: functional, cell-based; in short: as §1
KB [9] = experiment: Cytotoxicity against human KB cells by SRB assay; type: functional, cell-based; in short: as §1

Compound | Activity (NCI-H187 [1]) | Activity (Vero [2]) | Activity (BC [3]) | Activity (KB [4]) | MIC [5] | IC50 (Vero [6]) | Activity (NCI-H187 [7]) | Activity (BC [8]) | Activity (KB [9])
CC1=C(CO)/C(=N/Nc2ccc([N+](=O)[O-])cc2[N+](=O)[O-])CC1 | inactive | Not Active | inactive | inactive | – | – | – | – | –
COC(=O)c1cc(O)cc(OC)c1Oc1cc(C)cc(O)c1C(=O)O [ASTERRIC ACID] | inactive | Not Active | inactive | inactive | 200 µg/mL (≈ 574 µM) | – | – | – | –
C[C@@H]1CC/C(=N\Nc2ccc([N+](=O)[O-])cc2[N+](=O)[O-])[C@@H]1CO | – | – | – | – | 200 µg/mL (≈ 649 µM) | 21.7 µg/mL (≈ 70.4 µM) | inactive | inactive | inactive
CC1=C(CO)C(=O)CC1 | inactive | Not Active | inactive | inactive | 200 µg/mL (≈ 1590 µM) | – | – | – | –
